Data published in ChEMBL document CHEMBL2040729, “Lead optimization of 17β-HSD1 inhibitors of the (hydroxyphenyl)naphthol sulfonamide type for the treatment of endometriosis” (J Med Chem, 2012).
Active and inactive are the calls of the source. The rule behind the calls is not given here.

Experiments:
[1] = target: T1, 17-beta-hydroxysteroid dehydrogenase type 2 (Homo sapiens, UniProt P37059); assay: Inhibition of human placenta microsomal 17betaHSD2 using [3H]E2 as substrate after 20 mins by radioflow detection assay
T1 sequence (P37059 whole entry): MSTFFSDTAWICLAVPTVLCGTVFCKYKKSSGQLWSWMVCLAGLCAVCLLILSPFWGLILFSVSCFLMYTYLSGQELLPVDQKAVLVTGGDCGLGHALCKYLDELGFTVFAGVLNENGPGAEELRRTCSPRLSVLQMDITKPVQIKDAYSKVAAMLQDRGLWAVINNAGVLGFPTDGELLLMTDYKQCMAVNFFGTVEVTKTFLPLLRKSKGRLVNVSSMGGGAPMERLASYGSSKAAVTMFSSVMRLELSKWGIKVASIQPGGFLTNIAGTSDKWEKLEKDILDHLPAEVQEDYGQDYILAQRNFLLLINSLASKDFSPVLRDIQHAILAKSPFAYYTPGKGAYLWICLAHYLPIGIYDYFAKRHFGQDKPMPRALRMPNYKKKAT
Method in brief: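 Microsomal (pellet) fraction of fresh human placenta incubated with NAD+ 1500 μM, compound, and unlabeled + [3H]-E2 (500 nM final) for 20 min at 37 °C. Stopped with 1 mM HgCl2, ether-extracted. Steroids separated by HPLC with radioflow detection, conversion computed. Mean of three determinations.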

[2] = target: T2, Estrogen receptor (Homo sapiens) (UniProt P03372); assay: Relative binding affinity to human recombinant ERalpha receptor using [3H]E2 as substrate after 1 hr by liquid scintillation counting relative to E2
T2 sequence (whole entry): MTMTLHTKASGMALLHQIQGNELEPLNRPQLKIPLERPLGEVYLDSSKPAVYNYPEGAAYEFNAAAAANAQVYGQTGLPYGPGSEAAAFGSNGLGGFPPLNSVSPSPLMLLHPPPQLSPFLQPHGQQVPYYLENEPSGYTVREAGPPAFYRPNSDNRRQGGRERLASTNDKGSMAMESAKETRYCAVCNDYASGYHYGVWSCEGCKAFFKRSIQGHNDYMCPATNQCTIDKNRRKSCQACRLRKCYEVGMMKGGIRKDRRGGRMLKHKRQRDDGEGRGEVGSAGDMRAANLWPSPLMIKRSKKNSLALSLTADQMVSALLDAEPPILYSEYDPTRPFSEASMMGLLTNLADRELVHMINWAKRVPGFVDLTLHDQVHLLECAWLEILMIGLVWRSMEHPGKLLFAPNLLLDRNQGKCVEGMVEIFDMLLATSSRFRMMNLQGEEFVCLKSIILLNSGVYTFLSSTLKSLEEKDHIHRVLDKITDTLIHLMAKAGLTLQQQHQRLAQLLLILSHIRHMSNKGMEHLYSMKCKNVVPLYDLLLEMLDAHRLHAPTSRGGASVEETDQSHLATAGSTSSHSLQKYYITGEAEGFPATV
Method in brief: (§1)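 Recombinant human ERα or ERβ (0.25 pmol) incubated 1 h at rt with [3H]-E2 (10 nM) and compound in DMSO (5% final). Nonspecific binding defined with diethylstilbestrol 10 μM. Bound complex captured on hydroxyapatite, washed, resuspended in ethanol, counted by liquid scintillation. Concentrations displacing 50% of bound label compared with E2, which is set at 100%.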

Callithrix jacchus [3] = species on record: Callithrix jacchus; assay: Inhibition of mormoset placenta microsomal 17betaHSD2 using [3H]E2 as substrate at 50 nM after 20 mins by radioflow detection assay
[4] = target: T3, 17-beta-hydroxysteroid dehydrogenase type 1 (Mus musculus) (UniProt P51656); assay: Inhibition of mouse liver cytosolic 17betaHSD1 using [3H]E1 as substrate
T3 sequence (whole entry): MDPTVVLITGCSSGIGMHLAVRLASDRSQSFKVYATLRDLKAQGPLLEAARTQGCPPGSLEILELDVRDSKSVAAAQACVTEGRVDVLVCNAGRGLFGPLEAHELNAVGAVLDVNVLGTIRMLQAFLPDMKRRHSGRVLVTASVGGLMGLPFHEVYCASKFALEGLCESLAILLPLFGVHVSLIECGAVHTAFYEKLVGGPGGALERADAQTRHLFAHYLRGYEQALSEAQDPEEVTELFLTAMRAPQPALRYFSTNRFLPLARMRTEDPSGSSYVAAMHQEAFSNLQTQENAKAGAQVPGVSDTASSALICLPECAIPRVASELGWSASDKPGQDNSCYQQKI

Callithrix jacchus [5] = species on record: Callithrix jacchus; assay: Inhibition of mormoset placenta cytosolic 17betaHSD1 using [3H]E1 as substrate at 50 nM after 10 mins by radioflow detection assay
[6] = target: T4, 17-beta-hydroxysteroid dehydrogenase type 1 (Homo sapiens) (UniProt P14061); assay: Inhibition of human placenta cytosolic 17betaHSD1 using [3H]E1 as substrate at 10 nM after 10 mins by radioflow detection assay
T4 sequence (whole entry): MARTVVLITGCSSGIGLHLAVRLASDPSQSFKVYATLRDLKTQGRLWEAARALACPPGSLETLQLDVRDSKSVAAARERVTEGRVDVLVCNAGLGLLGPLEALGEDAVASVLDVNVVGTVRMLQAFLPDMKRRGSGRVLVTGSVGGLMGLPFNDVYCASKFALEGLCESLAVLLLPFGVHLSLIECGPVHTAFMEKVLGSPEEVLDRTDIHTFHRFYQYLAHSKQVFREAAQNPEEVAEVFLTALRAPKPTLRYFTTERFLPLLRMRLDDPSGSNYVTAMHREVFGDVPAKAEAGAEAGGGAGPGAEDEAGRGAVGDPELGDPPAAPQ

[7] = target: Estrogen receptor beta (Homo sapiens) (UniProt Q92731); assay: Relative binding affinity to human recombinant ERbeta receptor using [3H]E2 as substrate after 1 hr by liquid scintillation counting relative to E2; method in brief: as §1
Estrogen receptor beta (Homo sapiens), sequence (Q92731 whole entry): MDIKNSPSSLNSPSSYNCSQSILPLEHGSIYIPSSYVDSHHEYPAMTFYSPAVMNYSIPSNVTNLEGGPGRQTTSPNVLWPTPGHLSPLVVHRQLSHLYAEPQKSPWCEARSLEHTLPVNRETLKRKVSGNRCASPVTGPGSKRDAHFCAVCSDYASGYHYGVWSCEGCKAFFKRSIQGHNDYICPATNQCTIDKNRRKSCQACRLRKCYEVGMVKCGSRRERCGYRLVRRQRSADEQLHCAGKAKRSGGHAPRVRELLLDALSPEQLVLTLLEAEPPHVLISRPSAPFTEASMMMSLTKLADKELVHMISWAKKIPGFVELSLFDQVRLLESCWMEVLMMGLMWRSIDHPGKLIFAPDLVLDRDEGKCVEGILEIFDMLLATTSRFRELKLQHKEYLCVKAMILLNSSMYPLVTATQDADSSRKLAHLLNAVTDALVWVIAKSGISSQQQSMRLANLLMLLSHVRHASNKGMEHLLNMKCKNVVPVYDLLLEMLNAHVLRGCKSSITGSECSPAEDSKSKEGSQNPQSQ

[8] = target: T5, Estradiol 17-beta-dehydrogenase 2 (Mus musculus) (UniProt P51658); assay: Inhibition of mouse liver microsomal 17betaHSD2 using [3H]E2 as substrate
T5 sequence (whole entry): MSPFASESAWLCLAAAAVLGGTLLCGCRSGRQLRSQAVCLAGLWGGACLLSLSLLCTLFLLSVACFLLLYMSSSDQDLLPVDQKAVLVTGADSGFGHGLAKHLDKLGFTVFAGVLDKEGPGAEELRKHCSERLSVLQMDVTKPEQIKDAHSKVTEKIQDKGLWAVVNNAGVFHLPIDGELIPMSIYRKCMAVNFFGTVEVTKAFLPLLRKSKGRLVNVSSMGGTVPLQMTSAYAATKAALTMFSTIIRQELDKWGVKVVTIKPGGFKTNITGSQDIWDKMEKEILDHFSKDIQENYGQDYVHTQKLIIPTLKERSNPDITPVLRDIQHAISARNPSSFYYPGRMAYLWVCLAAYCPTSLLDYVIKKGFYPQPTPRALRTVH

[9] = target: T6, 17-beta-hydroxysteroid dehydrogenase type 1 (Homo sapiens, UniProt P14061); assay: Inhibition of 17betaHSD1 in human T47D cells using [3H]E1 as substrate incubated for 30 mins prior to substrate addition measured after 30 mins by radioflow detection assay; format: cell-based
T6 sequence (P14061 whole entry): T4 sequence (whole entry)
Method in brief: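 T47D cells kept in RPMI 1640 with 10% FCS, glutamine, insulin-zinc, pyruvate, antibiotics. Seeded at 5 × 10^5 cells/well in DMEM with FCS, switched to serum-free DMEM after 24 h. Compound added in DMSO (1% final), 30 min preincubation at 37 °C, 5% CO2. Then unlabeled + [3H]-E1 (50 nM final) for 30 min. Steroids extracted into diethylether. Mean of three determinations.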

[10] = target: T6, 17-beta-hydroxysteroid dehydrogenase type 1; assay: Inhibition of human placenta cytosolic 17betaHSD1 using [3H]E1 as substrate after 10 mins by radioflow detection assay
Method in brief: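 Cytosolic 17β-HSD1 from fresh human placenta, obtained by ammonium sulfate precipitation. Incubated at 37 °C in 50 mM phosphate buffer with 20% glycerol and EDTA, with NADH 500 μM and compound (DMSO 1% final). Started with unlabeled + [3H]-E1 (500 nM final), stopped after 10 min with HgCl2, ether-extracted. E1/E2 quantified by radioflow HPLC as % conversion. At least three independent experiments.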

SMILES	IC50 [1] [nM]	RBA [2] [%]	inhibition (Callithrix jacchus [3]) [%]	inhibition [4]	inhibition (Callithrix jacchus [5]) [%]	inhibition [6] [%]	RBA [7] [%]	inhibition [8]	IC50 [9] [nM]	IC50 [10] [nM]
N#Cc1ccccc1S(=O)(=O)Nc1cccc(-c2c(O)ccc3cc(-c4cccc(O)c4)ccc23)c1	439	< 0.1	35	inactive	43	> 30	< 0.1	Active	157	14
O=S(=O)(Nc1cccc(-c2c(O)ccc3cc(-c4cccc(O)c4)ccc23)c1)c1ccc2ncccc2c1	535	< 0.1	13		38	> 30	< 0.1		498	92
O=[N+]([O-])c1ccccc1S(=O)(=O)Nc1cccc(-c2c(O)ccc3cc(-c4cccc(O)c4)ccc23)c1	238	< 0.1	21		< 10	> 30	< 0.1		462	17
N#Cc1cccc(S(=O)(=O)Nc2cccc(-c3c(O)ccc4cc(-c5cccc(O)c5)ccc34)c2)c1	607	< 0.1	< 10		11	> 30	< 0.1		402	30
O=S(=O)(Nc1cccc(-c2c(O)ccc3cc(-c4cccc(O)c4)ccc23)c1)c1cccc(O)c1	999	< 0.1	< 10	inactive	20		< 0.1	Active	701	14
O=[N+]([O-])c1cccc(S(=O)(=O)Nc2cccc(-c3c(O)ccc4cc(-c5cccc(O)c5)ccc34)c2)c1	374	< 0.1	17		16	> 30	< 0.1		396	20

Other lines, results leading:

IC50 [1] [nM]	RBA [2] [%]	inhibition (Callithrix jacchus [3]) [%]	inhibition [4]	inhibition (Callithrix jacchus [5]) [%]	inhibition [6] [%]	RBA [7] [%]	inhibition [8]	IC50 [9] [nM]	IC50 [10] [nM]	SMILES
223	< 0.1	17		14	> 30	< 0.1		646	46	O=S(=O)(Nc1cccc(-c2c(O)ccc3cc(-c4cccc(O)c4)ccc23)c1)c1cc(F)c(Br)cc1F
403	< 0.1	< 10	inactive	19	> 30	< 0.1	Active	196	15	O=S(=O)(Nc1cccc(-c2c(O)ccc3cc(-c4cccc(O)c4)ccc23)c1)c1ccccc1
1210	< 0.1	32	inactive	17	> 30	< 0.1	Active	246	32	O=S(=O)(CC(F)(F)F)Nc1cccc(-c2c(O)ccc3cc(-c4cccc(O)c4)ccc23)c1
396	< 0.1	33		< 10	> 30	< 0.1		462	22	O=S(=O)(Nc1cccc(-c2c(O)ccc3cc(-c4cccc(O)c4)ccc23)c1)c1cccc(F)c1
